Assay results taken from ChEMBL document CHEMBL3243943, “Adrenoceptor blocking agents. 2. 2-(alpha-Hydroxyarylmethyl)-3,3-dimethylaziridines, a new class of selective beta2-adrenoceptor antagonists” (J Med Chem, 1978).
The source made the active and inactive calls. The calls are words filed in the database; no cut-off is given here.

Assays:
[1] = target: Beta-2 adrenergic receptor (Cavia porcellus) (UniProt Q8K4Z4); assay: Inhibition of beta2-adrenergic receptor in guinea pig tracheal chain assessed as reversal of isoproterenol-induced effect at 3.44 X 10^-8 M to 1.376 X 10^-7 M incubated for 15 mins followed by compound washout measured after 30 to 60 mins; conditions: Trachea
[2] = target: Beta-2 adrenergic receptor (Cavia porcellus) (UniProt Q8K4Z4); assay: Competitive inhibition of beta2-adrenergic receptor in guinea pig tracheal chain assessed as reversal of isoproterenol-induced effect at 3.44 X 10^-8 M to 1.376 X 10^-7 M after 15 mins
Method in brief: (§1)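 Isolated guinea pig tracheal chain in Krebs bicarbonate Ringer at 36.5 ± 0.5 °C, gassed with O2 containing 5% CO2. Tone raised with acetylcholine, then cumulative isoproterenol (1×10^-5 to 1×10^-4 M) given after 15-min antagonist exposure. pA2 by linear extrapolation; mean ± SE, n experiments.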

Cavia porcellus = assay: Anesthetic effect in guinea pig at 0.1 % by intradermal wheal method; assay type: functional, organism-based
Heart = assay: Antiarrhythmic activity against guinea pig auricle; assay type: functional, tissue-based; conditions: Cavia porcellus
Method in brief: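 Electrically driven isolated guinea pig auricles (Dawes method).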

[3] = target: Beta-2 adrenergic receptor (Cavia porcellus) (UniProt Q8K4Z4); assay: Inhibition of beta2-adrenergic receptor in guinea pig tracheal chain assessed as reversal of isoproterenol-induced effect at 1.376 X 10^-7 M to 2.752 X 10^-7 M incubated for 15 mins followed by compound washout measured after 30 to 60 mins; conditions: Trachea
[4] = target: Beta-2 adrenergic receptor (Cavia porcellus) (UniProt Q8K4Z4); assay: Competitive inhibition of beta2-adrenergic receptor in guinea pig tracheal chain assessed as reversal of isoproterenol-induced effect at 1.376 X 10^-7 M to 2.752 X 10^-7 M after 15 mins; method in brief: as §1
Felis catus [5] = assay: Reversal of epinephrine-induced increase in mean arterial blood pressure in cat at 2.5 mg/kg, iv; assay type: functional
[6] = target: Beta-2 adrenergic receptor (Cavia porcellus, UniProt Q8K4Z4); assay: Inhibition of beta2-adrenergic receptor in guinea pig tracheal chain assessed as reversal of isoproterenol-induced effect after 15 mins; set-up: species or system Trachea; conditions: read-out: pA2 (converted)
[7] = target: Beta-1 adrenergic receptor (Cavia porcellus, UniProt B0FL73); assay: Inhibition of beta1-adrenergic receptor in guinea pig auricle assessed as reversal of isoproterenol-induced effect; conditions: read-out: pA2 (converted)
Felis catus [8] = assay: Reversal of isoproterenol-induced increase in mean arterial blood pressure in cat assessed as pressor phase at 2.5 mg/kg, iv; assay type: functional
Felis catus [9] = assay: Reversal of isoproterenol-induced increase in mean arterial blood pressure in cat assessed as depressor phase at 2.5 mg/kg, iv; assay type: functional
[10] = target: Beta-2 adrenergic receptor (Cavia porcellus) (UniProt Q8K4Z4); assay: Inhibition of beta2-adrenergic receptor in guinea pig tracheal chain assessed as reversal of isoproterenol-induced effect at 5.36 X 10^-9 M to 8.576 X 10^-8 M incubated for 15 mins followed by compound washout measured after 30 to 60 mins; conditions: Trachea
[11] = target: Beta-2 adrenergic receptor (Cavia porcellus) (UniProt Q8K4Z4); assay: Competitive inhibition of beta2-adrenergic receptor in guinea pig tracheal chain assessed as reversal of isoproterenol-induced effect at 5.36 X 10^-9 M to 8.576 X 10^-8 M after 15 mins; method in brief: as §1
[12] = target: Beta-2 adrenergic receptor (Cavia porcellus) (UniProt Q8K4Z4); assay: Competitive inhibition of beta2-adrenergic receptor in guinea pig tracheal chain assessed as reversal of isoproterenol-induced effect at 5.868 X 10^-7 M to […] after 15 mins; method in brief: as §1
Trachea = assay: Cholinolytic activity in guinea pig trachea at 2.94 X 10^-7 M to 1.176 X 10^-6 M in presence of acetylcholine; assay type: functional, tissue-based; conditions: Cavia porcellus
Method in brief: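 Guinea pig tracheal chain in Krebs bicarbonate Ringer at 36.5 ± 0.5 °C, gassed with O2/5% CO2. Acetylcholine responses examined in presence of test agent.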

[13] = target: Beta-2 adrenergic receptor (Cavia porcellus) (UniProt Q8K4Z4); assay: Inhibition of beta2-adrenergic receptor in guinea pig tracheal chain assessed as reversal of isoproterenol-induced effect at 5.868 X 10^-7 M to […] incubated for 15 mins followed by compound washout measured after 30 to 60 mins; conditions: Trachea
Ileum = assay: Cholinolytic activity in guinea pig ileum at 2.94 X 10^-7 M to 1.176 X 10^-6 M in presence of acetylcholine; assay type: functional, tissue-based; conditions: Cavia porcellus
Method in brief: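 Isolated guinea pig ileum in oxygenated Tyrode solution at 36.5 ± 0.5 °C. Acetylcholine used as spasmogen; antagonism of contraction by test agent assessed.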

Chain of Beta-1 adrenergic receptor (B0FL73 whole entry): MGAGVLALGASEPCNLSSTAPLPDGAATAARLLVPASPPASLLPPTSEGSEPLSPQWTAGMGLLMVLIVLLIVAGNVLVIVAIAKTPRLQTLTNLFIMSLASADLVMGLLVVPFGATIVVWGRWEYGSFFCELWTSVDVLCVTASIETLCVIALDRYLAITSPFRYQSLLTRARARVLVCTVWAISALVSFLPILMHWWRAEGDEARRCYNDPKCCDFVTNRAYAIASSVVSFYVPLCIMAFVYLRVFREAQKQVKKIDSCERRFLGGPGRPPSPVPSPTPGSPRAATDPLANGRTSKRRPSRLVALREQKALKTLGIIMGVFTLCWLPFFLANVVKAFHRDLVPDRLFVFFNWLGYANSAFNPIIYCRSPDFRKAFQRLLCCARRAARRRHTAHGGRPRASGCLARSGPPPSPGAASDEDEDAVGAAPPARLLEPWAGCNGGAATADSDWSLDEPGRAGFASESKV
Chain of Beta-2 adrenergic receptor (Cavia porcellus) (Q8K4Z4 whole entry, looked up): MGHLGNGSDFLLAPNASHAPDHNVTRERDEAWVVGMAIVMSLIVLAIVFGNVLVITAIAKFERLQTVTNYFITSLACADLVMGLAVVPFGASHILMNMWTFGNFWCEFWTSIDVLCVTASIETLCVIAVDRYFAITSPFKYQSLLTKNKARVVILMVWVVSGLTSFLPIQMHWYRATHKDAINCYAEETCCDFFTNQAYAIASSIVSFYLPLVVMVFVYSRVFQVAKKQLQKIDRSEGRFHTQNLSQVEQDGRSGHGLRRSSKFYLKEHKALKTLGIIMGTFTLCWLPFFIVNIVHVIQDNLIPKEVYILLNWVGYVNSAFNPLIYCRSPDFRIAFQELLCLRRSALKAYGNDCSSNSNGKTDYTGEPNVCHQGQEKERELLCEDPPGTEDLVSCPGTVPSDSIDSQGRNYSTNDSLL
Chain of Beta-2 adrenergic receptor (Q8K4Z4 whole entry): as the sequence (Q8K4Z4 whole entry, looked up) above

Compound | Activity (Cavia porcellus) | Activity (Heart) | Kb [6] [µM] | Kb [7] [µM] | Activity (Felis catus [5]) [%] | Activity (Felis catus [9]) [%] | other results
CC1(C)NC1C(O)c1ccccc1 (stereo in doubt; 1b) [listing 1 of 2 here] | inactive | inactive | – | – | – | – | inhibition [1]: inactive; inhibition [2]: Active
CC1(C)NC1C(O)c1ccccc1 (stereo in doubt; 1a) [listing 1 of 2 here] | inactive | inactive | – | – | – | – | inhibition [3]: inactive; inhibition [4]: Active
CC1(C)NC1C(O)c1ccccc1 (stereo in doubt; 1b) [listing 2 of 2 here] | – | – | 0.0644 | 344 | – | – | Activity (Felis catus [5]; 2.5 mg/kg): 11.1%; Activity (Felis catus [8]; 2.5 mg/kg): 0%; Activity (Felis catus [9]; 2.5 mg/kg): 0%
CC1(C)NC1C(O)c1ccc2ccccc2c1 (stereo not drawn) | inactive | inactive | 0.00304 | 344 | 62 | -33 | inhibition [10]: inactive; inhibition [11]: Active; Activity (Felis catus [8]): 0%
CCN(CC)CCOC(=O)c1ccc(N)cc1 | inactive | inactive | – | – | – | – | –
CC1(C)NC1C(O)c1ccccc1 (stereo in doubt; 1a) [listing 2 of 2 here] | – | – | 0.0619 | 43.2 | – | – | Activity (Felis catus [5]; 2.5 mg/kg): 0%; Activity (Felis catus [8]; 2.5 mg/kg): 20%; Activity (Felis catus [9]; 2.5 mg/kg): -10%
CC(C)NCC(O)COc1cccc2ccccc12 (stereo not drawn) [PROPRANOLOL] | – | inactive | – | – | 45 | -100 | –
CC1(C)NC1C(O)c1ccc(Cl)c(Cl)c1 (stereo not drawn) | Active | Active | 0.398 | 17.4 | 0 | 0 | inhibition [12]: inactive; Activity (Felis catus [8]): -16%; Activity (Trachea): Active; inhibition [13]: inactive; Activity (Ileum): Active
